Source: ChEMBL document CHEMBL1127424, “7-azetidinylquinolones as antibacterial agents. 2. Synthesis and biological activity of 7-(2,3-disubstituted-1-azetidinyl)-4-oxoquinoline- and -1,8-naphthyridine-3-carboxylic acids. Properties and structure-activity relationships of quinolones with an azetidine moiety” (J Med Chem, 1994)
Converted amounts (≈) assume the structure as drawn.

How the values were obtained:
[1] = system: Staphylococcus aureus; test: In vitro minimum inhibitory concentration for Staphylococcus aureus ATCC 25178; type: functional
Method in brief: (§1)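 Serial 2-fold agar dilution in Mueller Hinton medium, run alongside a reference quinolone. Inoculum adjusted to 10⁸ cfu/mL; compound range 0.007–16 μg/mL.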

[2] = Solubility (buffer pH 7.4); type: physicochemical; conditions: read-out: S
Method in brief: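 Excess solid shaken in 0.05 M phosphate buffer pH 7.4 for 24 h at 25 °C. Suspension filtered through 0.22 μm, discarding the first portion. Filtrate diluted in 0.1 N HCl or 0.1 N NaOH and read by UV at the compound's absorbance maximum.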

[3] = system: Pseudomonas aeruginosa; test: In vitro minimum inhibitory concentration for Pseudomonas aeruginosa ATCC 10145; type: functional; method in brief: as §1
[4] = system: Morganella morganii; test: In vitro minimum inhibitory concentration for Morganella morganii ATCC 8019; type: functional; method in brief: as §1
[5] = system: Staphylococcus epidermidis; test: In vitro minimum inhibitory concentration for Staphylococcus epidermidis ATCC 155-1; type: functional; method in brief: as §1
[6] = system: Bacillus cereus; test: In vitro minimum inhibitory concentration for Bacillus cereus ATCC 11778; type: functional; method in brief: as §1
[7] = system: Mus musculus; test: Evaluation of efficacy on systemic infections Pseudomonas aeruginosa HS-116, after oral administration in mice; type: functional
Method in brief: (§2)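 Single oral dose given immediately after infection, one of four doses per group, chosen from in vitro activity. Survival scored after one week. ED50 (total mg/kg protecting 50%) interpolated from survival rates.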

[8] = system: Enterococcus faecalis; test: In vitro minimum inhibitory concentration for Streptococcus faecalis ATCC 10541; type: functional; method in brief: as §1
[9] = system: Bacillus subtilis; test: In vitro minimum inhibitory concentration for Bacillus subtilis ATCC 6633; type: functional; method in brief: as §1
[10] = system: Klebsiella pneumoniae; test: In vitro minimum inhibitory concentration to inhibit Klebsiella pneumoniae ATCC 10031; type: functional; method in brief: as §1
[11] = system: Proteus vulgaris; test: In vitro minimum inhibitory concentration for Proteus vulgaris ATCC 8427; type: functional; method in brief: as §1
[12] = system: Escherichia coli; test: In vitro minimum inhibitory concentration for Escherichia coli ATCC 10799; type: functional; method in brief: as §1
[13] = system: Enterobacter cloacae; test: In vitro minimum inhibitory concentration for Enterobacter cloacae ATCC 23355; type: functional
[14] = AUC (0-4 hr) ug/ml/h; type: ADME, cell-free; set-up: time < 4 hr; concentration or dose not given beside the values; conditions: plasma
Method in brief: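 Mice dosed once orally at 50 mg/kg; blood taken from groups of six mice at 0.5, 1, 2 and 4 h. Serum drug assayed by disk agar diffusion bioassay (Bacillus subtilis ATCC 6633 on Seed Agar, 37 °C, 18 h), giving total activity.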

[15] = HPLC capacity factor (k'); type: ADME
Method in brief: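 Ion-pair reversed-phase HPLC on ODS-2 (10 μm) at 45 °C. Mobile phase: 10 mM sodium heptanesulfonate plus 50 mM KH2PO4 (pH 3.5)–methanol 45:55, 1 mL/min. Samples at 100 μg/mL in DMF, injected in duplicate, UV 280 nm. k' = (tR − t0)/t0.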

[16] = system: Mus musculus; test: Evaluation of efficacy on systemic infections Staphylococcus aureus HS-93, after oral administration in mice; type: functional; method in brief: as §2
[17] = system: Mus musculus; test: Evaluation of efficacy on systemic infections Escherichia coli HM-42, after oral administration in mice; type: functional; method in brief: as §2
[18] = Measured ionization constant (pKa); type: physicochemical; conditions: read-out: pKa1
Method in brief: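 Spectrophotometric titration at 20 ± 1 °C, 0.1 M ionic strength, pH varied with H2SO4 or NaOH made up in the compound stock. Absorbance followed at compound-specific wavelengths chosen from 200–400 nm scans. pKa1 and pKa2 taken as the inflection points of the two-step absorbance vs pH curve.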

| SMILES | MIC [1] | solubility [2] | MIC [3] | MIC [4] | MIC [5] | MIC [6] | ED50 [7] | MIC [8] | MIC [9] | MIC [10] | MIC [11] | MIC [12] | MIC [13] | AUC [14] | Log k' [15] | ED50 [16] | ED50 [17] | pKa [18] |
| --- | --- | --- | --- | --- | --- | --- | --- | --- | --- | --- | --- | --- | --- | --- | --- | --- | --- | --- |
| C[C@H]1[C@@H](N)CN1c1c(F)cc2c(=O)c(C(=O)O)cn(C3CC3)c2c1F | 0.012 µg/mL (≈ 0.0344 µM) | 23.6 µg/mL (≈ 67.6 µM) | 1 µg/mL (≈ 2.86 µM) | 0.012 µg/mL (≈ 0.0344 µM) | 0.12 µg/mL (≈ 0.344 µM) | 0.12 µg/mL (≈ 0.344 µM) | 123 mg/kg | 1 µg/mL (≈ 2.86 µM) | 0.06 µg/mL (≈ 0.172 µM) | 0.12 µg/mL (≈ 0.344 µM) | 0.25 µg/mL (≈ 0.716 µM) | 0.12 µg/mL (≈ 0.344 µM) | 0.06 µg/mL (≈ 0.172 µM) | 9000 ng·h/mL | 0.0813 | 18.6 mg/kg | 6.2 mg/kg | – |
| C[C@H]1[C@H](N)CN1c1nc2c(cc1F)c(=O)c(C(=O)O)cn2-c1ccc(F)cc1F | 0.12 µg/mL (≈ 0.297 µM) | 10.4 µg/mL (≈ 25.7 µM) | 1 µg/mL (≈ 2.47 µM) | 0.25 µg/mL (≈ 0.618 µM) | 0.25 µg/mL (≈ 0.618 µM) | 0.25 µg/mL (≈ 0.618 µM) | 140 mg/kg | 1 µg/mL (≈ 2.47 µM) | 0.06 µg/mL (≈ 0.148 µM) | 0.06 µg/mL (≈ 0.148 µM) | 1 µg/mL (≈ 2.47 µM) | 0.25 µg/mL (≈ 0.618 µM) | 0.12 µg/mL (≈ 0.297 µM) | 25800 ng·h/mL | 0.1417 | 8.9 mg/kg | 3.3 mg/kg | – |
| C[C@H]1[C@H](N)CN1c1c(F)cc2c(=O)c(C(=O)O)cn(-c3ccc(F)cc3F)c2c1F | 0.12 µg/mL (≈ 0.285 µM) | 23.4 µg/mL (≈ 55.5 µM) | 1 µg/mL (≈ 2.37 µM) | 0.25 µg/mL (≈ 0.593 µM) | 0.12 µg/mL (≈ 0.285 µM) | 0.12 µg/mL (≈ 0.285 µM) | 61 mg/kg | 1 µg/mL (≈ 2.37 µM) | 0.06 µg/mL (≈ 0.142 µM) | 0.06 µg/mL (≈ 0.142 µM) | 0.5 µg/mL (≈ 1.19 µM) | 0.12 µg/mL (≈ 0.285 µM) | 0.06 µg/mL (≈ 0.142 µM) | 22300 ng·h/mL | 0.2644 | 10 mg/kg | 2.3 mg/kg | – |
| C[C@H]1[C@H](N)CN1c1cc2c(cc1F)c(=O)c(C(=O)O)cn2C1CC1 | 0.12 µg/mL (≈ 0.362 µM) | 9.9 µg/mL (≈ 29.9 µM) | 0.25 µg/mL (≈ 0.754 µM) | 0.03 µg/mL (≈ 0.0905 µM) | 0.12 µg/mL (≈ 0.362 µM) | 0.06 µg/mL (≈ 0.181 µM) | 108 mg/kg | 0.25 µg/mL (≈ 0.754 µM) | 0.03 µg/mL (≈ 0.0905 µM) | 0.03 µg/mL (≈ 0.0905 µM) | 0.06 µg/mL (≈ 0.181 µM) | 0.03 µg/mL (≈ 0.0905 µM) | 0.03 µg/mL (≈ 0.0905 µM) | 9200 ng·h/mL | -0.0132 | 22.3 mg/kg | 3.5 mg/kg | 6.46 |
| C[C@H]1[C@@H](N)CN1c1cc2c(cc1F)c(=O)c(C(=O)O)cn2C1CC1 | 0.12 µg/mL (≈ 0.362 µM) | 6.1 µg/mL (≈ 18.4 µM) | 0.5 µg/mL (≈ 1.51 µM) | 0.03 µg/mL (≈ 0.0905 µM) | 0.06 µg/mL (≈ 0.181 µM) | 0.06 µg/mL (≈ 0.181 µM) | 277 mg/kg | 0.5 µg/mL (≈ 1.51 µM) | 0.03 µg/mL (≈ 0.0905 µM) | 0.03 µg/mL (≈ 0.0905 µM) | 0.06 µg/mL (≈ 0.181 µM) | 0.06 µg/mL (≈ 0.181 µM) | 0.03 µg/mL (≈ 0.0905 µM) | 3700 ng·h/mL | 0.0457 | 36.7 mg/kg | 20 mg/kg | – |
| C[C@H]1[C@H](N)CN1c1cc2c(cc1F)c(=O)c(C(=O)O)cn2-c1ccc(F)cc1F [CETEFLOXACIN] | 0.12 µg/mL (≈ 0.298 µM) | 31 µg/mL (≈ 76.9 µM) | 2 µg/mL (≈ 4.96 µM) | 0.25 µg/mL (≈ 0.62 µM) | 0.12 µg/mL (≈ 0.298 µM) | 0.25 µg/mL (≈ 0.62 µM) | 77.9 mg/kg | 1 µg/mL (≈ 2.48 µM) | 0.03 µg/mL (≈ 0.0744 µM) | 0.015 µg/mL (≈ 0.0372 µM) | 0.5 µg/mL (≈ 1.24 µM) | 0.12 µg/mL (≈ 0.298 µM) | 0.12 µg/mL (≈ 0.298 µM) | 30200 ng·h/mL | 0.1875 | 8.1 mg/kg | 6 mg/kg | – |
| C[C@H]1[C@H](N)CN1c1c(F)cc2c(=O)c(C(=O)O)cn(-c3ccc(F)cc3F)c2c1Cl | 0.12 µg/mL (≈ 0.274 µM) | 16.5 µg/mL (≈ 37.7 µM) | 0.5 µg/mL (≈ 1.14 µM) | 0.25 µg/mL (≈ 0.571 µM) | 0.06 µg/mL (≈ 0.137 µM) | 0.03 µg/mL (≈ 0.0685 µM) | 86.9 mg/kg | 0.25 µg/mL (≈ 0.571 µM) | 0.03 µg/mL (≈ 0.0685 µM) | 0.12 µg/mL (≈ 0.274 µM) | 0.25 µg/mL (≈ 0.571 µM) | 0.06 µg/mL (≈ 0.137 µM) | 0.12 µg/mL (≈ 0.274 µM) | 32300 ng·h/mL | 0.3553 | 4.3 mg/kg | 3.6 mg/kg | – |
